Screening results as filed in PubChem BioAssay.
Most compounds without a hit are left out; they make up all but 1.4% or so of the library.
ABCB6 inh MLPCN: human ABCB6 transporter inhibition. AID 602162. 0.19% of 360,000 active. K562-ABCB6 porphyrin accumulation, flow cytometry, 1 h; hits give low values. fluorescence ratio to DMSO, % at 10 µM;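 active means fluorescence ratio to DMSO below 75%, the collection mean minus 3 SD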;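 further: signal is porphyrin accumulated inside mitochondria; 100% equals median channel fluorescence of DMSO control wells; lower ratio means ABCB6 inhibition with less porphyrin fluorescence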
Target sequence (Q9NP58 whole entry, looked up): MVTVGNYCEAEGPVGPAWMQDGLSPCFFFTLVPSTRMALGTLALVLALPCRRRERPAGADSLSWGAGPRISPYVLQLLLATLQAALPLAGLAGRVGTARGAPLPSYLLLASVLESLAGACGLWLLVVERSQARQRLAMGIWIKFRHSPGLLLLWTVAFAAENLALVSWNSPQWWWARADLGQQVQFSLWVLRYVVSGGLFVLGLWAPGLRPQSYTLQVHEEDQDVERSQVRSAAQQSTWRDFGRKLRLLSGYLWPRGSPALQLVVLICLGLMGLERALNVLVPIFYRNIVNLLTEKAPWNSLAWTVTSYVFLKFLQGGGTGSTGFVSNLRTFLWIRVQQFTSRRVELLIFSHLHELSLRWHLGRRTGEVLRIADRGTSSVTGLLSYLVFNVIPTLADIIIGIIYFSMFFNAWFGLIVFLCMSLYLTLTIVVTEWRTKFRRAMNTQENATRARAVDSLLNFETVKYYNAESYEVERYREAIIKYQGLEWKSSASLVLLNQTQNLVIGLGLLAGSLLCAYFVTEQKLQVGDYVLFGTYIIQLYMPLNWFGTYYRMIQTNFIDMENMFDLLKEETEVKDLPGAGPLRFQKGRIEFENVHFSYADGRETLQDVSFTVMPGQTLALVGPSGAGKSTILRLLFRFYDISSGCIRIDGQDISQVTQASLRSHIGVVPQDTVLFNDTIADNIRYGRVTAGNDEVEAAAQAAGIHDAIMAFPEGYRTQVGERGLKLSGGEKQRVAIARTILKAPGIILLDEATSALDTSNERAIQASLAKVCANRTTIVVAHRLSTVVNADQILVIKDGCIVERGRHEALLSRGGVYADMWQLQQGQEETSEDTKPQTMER
TNAP act hi DEA: TNAP (human) activation, high acceptor. purified TNAP, CDP-star luminescence, 1 M DEA, 30 min; hits give high values; 0 = EDTA background, 1 = DMSO-only activity. activation factor at 20 µM. 200,000 tested, under 10 active. AID 1136;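 active means activation factor at least 2 at 20 µM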
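Control set: EDTA negative control, DMSO positive control / Assay system: human TNAP / Quantity: TNAP 1/800 final / Evaluation: TNAP activation factor scaled between EDTA and DMSO control wells / Measured by: luminescent substrate turnover signal / Compound dosing: one dose, 20 µM / Times: 30 min enzyme reaction at room temperature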
TNAP inh no acc: inhibitors of human TNAP without phosphate acceptor; inhibition, % at 20 µM; 0.26% of 200,000 active; purified TNAP, CDP-star luminescence, 30 min; AID 1012; P05186;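 active means tissue-nonspecific alkaline phosphatase inhibition above about 50% at 20 µM in the single-dose screen, limit read from the data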;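 further: 0% = DMSO negative control and 100% = EDTA positive control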
TNAP inh hiacc: TNAP (human) inhibition, high acceptor; inhibition, % at 20 µM; 0.03% of 200,000 active; P05186; purified TNAP, CDP-star luminescence, 1 M DEA;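 active means over 50% inhibition of tissue-nonspecific alkaline phosphatase at 20 µM in the single-dose screen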;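 further: plate controls were DMSO wells for no effect and EDTA-quenched wells as full inhibition for full effect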
CHT inh: inhibits the human high affinity choline transporter; Q9GZV3; CHT-expressing cells, membrane potential dye, choline response; hits give low values; B-score at 10 µM; 0.86% of 310,000 active;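 active means B-score over 3 SD under the library average, and starting fluorescence ratio not unusually high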;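 further: choline stimulus applied at its EC90 after an EC20 pre-addition; B-score computed on integrated fluorescence ratio after choline addition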
CHT PAM: human CHT allosteric activation; CHT-expressing cells, membrane potential dye, choline EC20; hits give high values; LV-AA mutant CHT in HEK293 cells; B-score at 10 µM; 0.49% of 310,000 active; AID 488977;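 active means initial fluorescence not abnormally high and integrated response B-score, plate-corrected, over 3 SD above library mean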
* marks the source's active call; other numbers are inactive results; i = inactive; nt = no result shown.

SMILES	ABCB6 inh MLPCN	TNAP act hi DEA	TNAP inh no acc	TNAP inh hiacc	CHT inh	CHT PAM
COc1ccc(OC)c(S(=O)(=O)Nc2cccnc2)c1	103	0.3	86*	75*	i	i
Cc1c(Nc2cc(Cl)c3nonc3c2[N+](=O)[O-])c(=O)n(-c2ccccc2)n1C	38*	0.8	18	19	nt	nt
c1ccc(-c2nc(CSc3n[nH]c(-c4cccs4)n3)cs2)cc1	95	1.1	60*	-5	i	i
CNS(=O)(=O)c1cccc(C(=O)OCc2cc(=O)oc3c(C)c(O)ccc23)c1	95	nt	nt	nt	-6.3*	i
COc1cccc(-c2nnc(SCC(=O)N3CCCC3=O)n2-c2ccccc2)c1	100	1	0	-4	i	i
N=c1n(Cc2ccccc2)c2ccccc2n1CC(O)COc1ccc(Cl)cc1Cl (configuration not stated)	98	1.1	-14	-9	nt	nt
Cc1ccc2nc3c(cc(C(=O)NC4CCCC4)c(=N)n3CCCn3ccnc3)c(=O)n2c1	nt	1	-2	-3	i	6.4*
C[C@@H]1CN([C@@H](C)CO)S(=O)(=O)c2ccc(Br)cc2O[C@H]1CN(C)Cc1ccc(-c2ccccc2)cc1	98	nt	nt	nt	nt	nt
COc1ccc(NC(=O)/C(C#N)=C/c2ccc(OCCN3CCOCC3)c(OC)c2)c(OC)c1	97	nt	nt	nt	i	i
Nc1ncnc2nc(SCC(=O)N3CCN(c4ccccc4)CC3)[nH]c12	101	1	62*	1	i	i
O=C(Cc1coc2cc(O)ccc12)NNC(=O)c1ccc(Br)s1	95	nt	nt	nt	nt	nt
O=C(c1ccc(F)cc1)c1cn[nH]c1-c1ccccc1O	95	1	56*	-2	i	i
O=C(C[C@@H]1C/C=C/CCCC(=O)O[C@H](c2ccccc2)CNC1=O)N[C@H](CO)Cc1ccccc1	95	nt	nt	nt	nt	nt
CC(NC(=S)NCCc1ccccc1)C(c1cccs1)N1CCN(C)CC1 (configuration not stated)	92	1	-3	0	i	i
COc1cc(/C=N/NC(=O)c2cc(-c3cccn3C)n[nH]2)cc(OC)c1OC	101	0.9	91*	9	i	i
O=C(CSc1n[nH]c(-c2ccc(Cl)cc2Cl)n1)Nc1ccccn1	92	0.9	93*	8	i	i
COc1ccc(C(=O)NCc2cc(C(C)C)no2)cc1OC1CCN(C(C)C)CC1	96	nt	nt	nt	nt	nt
CCOC(=O)c1cc(NC(=O)Nc2nc3ccccc3s2)c(C)nc1C	101	1	58*	3	i	i
COc1ccc(CN(C)C(=O)c2ccccc2Sc2ccccc2C#N)cc1OC	96	nt	nt	nt	i	i
CCOC(=O)c1nc2cc3n(c(C)c-2c1C)C(C)C(C)=C3C (configuration not stated)	93	1	-17	-3	i	i
CC(C)(C)C(=O)Nc1nc(=S)ss1	90	1	-7	0	-5.5*	i
CN(CC(=O)Nc1ccc(N2CCOCC2)cc1)CC(=O)Nc1ccccc1C#N	96	1	50*	-3	i	i
Oc1ccc(C2=Nn3c(nnc3-c3ccco3)SC2)cc1O	87	0.6	91*	40	i	i
CCOc1c(OC(C)=O)ccc(/C=C2\N=C(SCC)SC2=O)c1[N+](=O)[O-]	92	1	5	2	-5.8*	i
O=[N+]([O-])c1cccnc1N1CCC(c2cc(-c3ccc(Cl)cc3)n[nH]2)CC1	102	1	50*	3	i	i
SMILES	ABCB6 inh MLPCN	TNAP act hi DEA	TNAP inh no acc	TNAP inh hiacc	CHT inh	CHT PAM
CC1CCC(NC(=O)c2nn(C)c3c2CSc2ccccc2-3)CC1 (configuration not stated)	99	nt	nt	nt	i	i
C#CCOCCOCCOCCNc1nc(N2CCN(C(=O)CCCCCCCCCCNC(=O)[C@H](CO)n3cc(CCCSC)nn3)CC2)nc(N2CCN(C(=O)CCCCCCCCCCNC(=O)[C@H](CO)n3cc(CCCSC)nn3)CC2)n1	74*	nt	nt	nt	i	i
O=C1N=C(N2CCCC2)S/C1=C\C=C\c1ccccc1	85	nt	nt	nt	i	i
COc1ccc(C(C)=O)cc1CSc1nnc(-c2ccc(Cl)cc2)n1-c1ccccc1	97	1	-6	-5	i	i
COc1ccc(-c2csc(NC(=O)c3ccccc3Br)c2C(=O)O)cc1	96	nt	nt	nt	-6.2*	i
CCN(CC)Cc1c(NC(=O)c2ccccc2)sc(C)c1C	97	1	-9	-2	i	i
COc1ccccc1-n1nnnc1SCC(=O)Nc1ccc(C)c(N)c1	97	nt	nt	nt	i	i
CCN(CC(=O)Nc1ccc(NC(C)=O)cc1)C(=O)c1ccccc1SCc1c(C)noc1C	97	nt	nt	nt	i	i
N#C/C(=C\c1c(Oc2ccccc2F)nc2ccccn2c1=O)C(=O)NC1CCS(=O)(=O)C1 (configuration not stated)	96	nt	nt	nt	i	i
CN(C(=O)c1ccccc1NC(=O)C(F)(F)F)c1ccccc1	60*	1	-7	-1	i	i
CCC(C)n1c(=N)c(C#N)cc2c(=O)n3cc(C)ccc3nc21 (configuration not stated)	100	1	-1	4	i	i
Cc1onc(-c2ccccc2)c1C(=O)NNC(=S)NC(=O)/C=C/c1ccccc1	74*	1.1	-24	-5	i	i
Cc1ccc(-c2cc(C(=O)N/N=C/c3ccco3)[nH]n2)cc1	111	0.9	87*	15	i	i
O=C1CCCN1CC(O)CS(=O)(=O)Cc1ccccc1Cl (configuration not stated)	90	nt	nt	nt	i	i
Cc1c[nH]c2cccc(OCC(CNC(C)(C)C)OC(=O)c3ccccc3)c12 (configuration not stated)	98	nt	nt	nt	-11*	i
CCOC(=O)/C(=C\c1ccc(C)cc1)NC(=O)c1ccccc1	70*	1	-7	-2	i	i
CN(Cc1nc(-c2ccncc2)no1)S(=O)(=O)c1ccc(Cl)cc1	100	1.1	-9	-6	i	i
COc1cccc(/C=C/C(=O)OCC(=O)Nc2cccc(S(=O)(=O)N3CCOCC3)c2)c1OC	96	1	-20	-5	i	i
O=C(NC(c1ccccc1)c1cnccn1)C1CCN(CCOc2ccc(Cl)cc2Cl)CC1 (configuration not stated)	100	nt	nt	nt	nt	nt
CCOc1cccc(C(=O)Nc2ccccc2N2CCN(C(=O)C(C)C)CC2)c1	99	1	0	-2	-5.7*	i
Cc1c(CCOC(=O)c2cc([N+](=O)[O-])cc([N+](=O)[O-])c2)sc[n+]1CC(=O)c1ccc(Br)cc1	83	0.9	10	13	i	i
COc1ccc2ncc(S(=O)(=O)c3ccccc3)c(N3CCN(c4ccccc4)CC3)c2c1	91	1	1	-2	i	i
Nc1nc(Cl)cc(N2CCC(c3cc(-c4ccc(Cl)cc4Cl)n[nH]3)CC2)n1	93	1	56*	-1	i	i
COCCN(C(=O)CSc1nnc(-c2ccccc2F)o1)c1c(N)n(Cc2ccccc2)c(=O)[nH]c1=O	104	nt	nt	nt	nt	nt
